Experimental data: ChEMBL document CHEMBL3779840, “Discovery of 2-((3-Amino-4-methylphenyl)amino)-N-(2-methyl-5-(3-(trifluoromethyl)benzamido)phenyl)-4-(methylamino)pyrimidine-5-carboxamide (CHMFL-ABL-053) as a Potent, Selective, and Orally Available BCR-ABL/SRC/p38 Kinase Inhibitor for Chronic Myeloid Leukemia” (J Med Chem, 2016)
Active and inactive are the calls of the source. The calls are words filed in the database; no cut-off is given here.

Biological target: Proto-oncogene tyrosine-protein kinase Src (Homo sapiens, UniProt P12931)
Test: Inhibition of SRC phosphorylation in human KU812 cells at 0.01 to 3 uM after 1 hr by immunoblotting method
Format: cell-based
Summary of the method: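 Cells were treated for 1 h at the indicated concentrations. Whole-cell lysates were then analysed by Western blot for phosphorylation of signalling proteins in the BCR-ABL pathway.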

Sequence of Proto-oncogene tyrosine-protein kinase Src (P12931 2-536 limits assumed): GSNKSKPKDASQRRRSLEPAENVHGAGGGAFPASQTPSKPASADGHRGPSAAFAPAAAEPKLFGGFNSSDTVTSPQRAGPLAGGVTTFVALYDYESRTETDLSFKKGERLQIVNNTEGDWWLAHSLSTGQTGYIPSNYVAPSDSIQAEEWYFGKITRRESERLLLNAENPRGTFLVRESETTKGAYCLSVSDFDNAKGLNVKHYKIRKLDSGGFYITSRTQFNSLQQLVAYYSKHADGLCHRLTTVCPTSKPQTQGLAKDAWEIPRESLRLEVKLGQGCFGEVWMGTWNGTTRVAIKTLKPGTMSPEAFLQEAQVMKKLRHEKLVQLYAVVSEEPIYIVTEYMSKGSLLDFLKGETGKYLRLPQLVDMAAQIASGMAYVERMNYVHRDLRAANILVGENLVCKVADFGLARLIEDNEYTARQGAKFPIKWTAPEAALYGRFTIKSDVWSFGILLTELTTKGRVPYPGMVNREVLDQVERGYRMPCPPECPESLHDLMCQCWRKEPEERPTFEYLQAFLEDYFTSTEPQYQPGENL

In the case of `CNc1nc(Nc2ccc(C)c(N)c2)ncc1C(=O)Nc1cc(NC(=O)c2cccc(C(F)(F)F)c2)ccc1C`, the inhibition is reported as “inactive”.
